SF1 activator: activates the human nuclear receptor SF-1; Q13285; activation, % at 10 µM; actives 1.9% (n = 65,000); CHO-K1 Gal4-SF-1 LBD luciferase reporter; % increase over DMSO SF-1-specific signal; AID 522;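 active = activation above the mean activation of all tested compounds plus 3 SD, cut at about 50% in these data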
Target sequence (Q13285 whole entry, looked up, the tested form may be a part): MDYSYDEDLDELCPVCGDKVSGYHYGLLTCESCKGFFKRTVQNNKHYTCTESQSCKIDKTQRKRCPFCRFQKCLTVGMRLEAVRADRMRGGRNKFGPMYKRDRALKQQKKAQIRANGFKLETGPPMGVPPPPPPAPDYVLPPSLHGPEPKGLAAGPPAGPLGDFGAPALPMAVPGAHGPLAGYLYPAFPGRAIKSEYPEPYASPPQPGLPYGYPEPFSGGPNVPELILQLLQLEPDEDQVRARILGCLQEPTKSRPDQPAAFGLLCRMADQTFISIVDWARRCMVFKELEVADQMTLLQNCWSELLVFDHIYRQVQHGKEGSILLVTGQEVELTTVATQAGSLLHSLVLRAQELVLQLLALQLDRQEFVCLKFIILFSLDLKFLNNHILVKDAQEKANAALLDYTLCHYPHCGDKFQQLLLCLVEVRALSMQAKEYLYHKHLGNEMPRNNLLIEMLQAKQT
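Test system: CHO-K1 cells with Gal4–hSF-1 LBD chimera plus Gal4-driven luciferase; Input: 4,000 cells/well; Compound: 10 µM only; Times: 20 h compound treatment, 37 °C; Measured by: steady-glow luciferase luminescence, read after 15 min reagent incubation; Measure: percent activation versus DMSO; Control set: DMSO and mock-transfected background; Replicates: one test per compound.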
M1 antagonist: blocks the rat M1 muscarinic receptor response to acetylcholine; P08482; CHO-M1 cells, Fluo-4 calcium, ACh EC80 antagonist mode; stronger effect = lower value; B-score at 10 µM; actives 3.4% (n = 64,000);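 active = calcium fluorescence response, raw or row-and-column corrected B-score, differing from the plate sample mean either way at a set confidence level, mostly lower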
M1 ag: activates the M1 muscarinic receptor; CHO-M1 cells, Fluo-4 calcium fluorescence, agonist mode; stronger effect = higher value; B-score at 10 µM; actives 3% (n = 64,000); AID 626;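 active = fluorescence rise, raw or as B-score row- and column-corrected plate score, outside the 99.7% band of its plate's samples, either direction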
RORA act: activators of human nuclear receptor RORA | P35398 | CHO-K1 Gal4-RORA LBD luciferase reporter, luminescence; percent increase over mock-subtracted basal signal | activation, % at 10 µM | actives 1.5% (n = 65,000);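 active = activation above the mean of all tested compounds plus 3 SD, cut at about 49% in these data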
D1 mod: D1 dopamine receptor (human) allosteric modulation; P21728; HEK293 D1, CRE-luciferase, dopamine EC30 potentiation; actives deviate in either direction; B-score at 10 µM; actives 5.9% (n = 58,000);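 active = luminescence count or its row- and column-corrected plate score outside the 99.7% band of the plate's sample wells, on either side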
mHtt clearance: compounds clearing mutant huntingtin protein. actives 0.42% (n = 47,000). HeLa Exon1htt(103Q)mCFP, aggregate imaging; zero = plate's median compound well. AID 853. inhibition, % at 1.5 µM;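 active = inhibition of aggregate fluorescence above about 70%, also judged a hit by eye on the cell image, limit read from the data, passing the limit was not always enough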;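 note: cells exposed to compound for three days before fixation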
D1 PAM confirm: confirmation of human D1 dopamine receptor allosteric modulators | shares compounds with D1 mod | HEK293 D1 CRE-luciferase, dopamine EC30 potentiation; stronger effect = higher value | luminescence at 10 µM | actives 88% (n = 2,200) | AID 642;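 active = luminescence in either of two replicates above the same-plate mean plus 3 SD of the low-dose dopamine control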
D1 ag no DA: D1 (human) signaling in absence of dopamine | actives 0.8% (n = 1,900) | shares compounds with D1 mod | luminescence at 10 µM | HEK293 D1 CRE-luciferase, luminescence, no dopamine; stronger effect = higher value | AID 646; in the data active = luminescence above about 3900
Isoprot counter: counter-screen for D1 modulators: isoproterenol response in HEK293 cells; AID 647; HEK293 D1 CRE-luciferase, isoproterenol EC30 counter-screen; shares compounds with D1 mod; actives 63% (n = 2,200); calls only at 10 µM;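 active = luminescence in either replicate above plate mean of wells with a partly effective reference agonist dose plus 3 SD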;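 note: isoproterenol raises cAMP through native beta-adrenoceptor Gs so signal bypasses D1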
A number is an active result; 0 = inactive; ? = inconclusive; - = no result given; + = active, no number. Sampled rows, rich in hits. Any-hit rate of the full collection: about 11%.

SMILES	SF1 activator	M1 antagonist	M1 ag	RORA act	D1 mod	mHtt clearance	D1 PAM confirm	D1 ag no DA	Isoprot counter
CC(C)Cc1cc(C(=O)NCc2cccs2)no1	0	0	0	0	0	-	-	-	-
O=C(CSc1nc2cc(S(=O)(=O)N3CCOCC3)ccc2o1)NC1CCCc2ccccc21 (configuration not stated)	0	0	0	0	0	0	-	-	-
Cc1nc2oc3c(NCC4CCCO4)ncnc3c2c2c1COC(C)(C)C2 (configuration not stated)	0	0	0	0	6.4	-	9548	-	0
CCN(CC(=O)Nc1ccc2c(c1)OCCO2)C(=O)c1cccc(S(=O)(=O)N2CCOCC2)c1	0	0	0	0	3	-	0	-	0
N#CCSc1nc(N)c(C#N)c(C2CCCCC2)c1C#N	0	0	0	0	9	0	13172	-	+
COc1ccc(CCNc2oc(-c3ccco3)nc2C#N)cc1	0	0	0	0	0	0	-	-	-
COc1nc(-c2ccncc2)nc2ccccc12	-	-	-	-	-	0	-	-	-
CC(=O)c1cnc(Nc2nc(C)c3ccc(C)cc3n2)nc1C	0	0	0	0	0	-	-	-	-
O=C(CN1C(=O)c2ccccc2C1=O)N1CCCCC1	0	0	0	0	-	-	-	-	-
O=C1Nc2ccc(S(=O)(=O)N3CCCC3)c3ccc(S(=O)(=O)N4CCCC4)c1c23	0	0	0	0	5.2	0	12808	-	+
COC(=O)CSC1=C(C#N)C(c2sccc2C)CC(=O)N1 (configuration not stated)	0	0	0	0	0	0	-	-	-
Cc1ccc(C)n1CCN1CCN(CC(=O)Nc2cc(C(F)(F)F)ccc2Cl)CC1	0	0	0	0	0	-	-	-	-
Cc1ccc(Nc2nc(-c3sc(NC(=O)c4ccco4)nc3C)cs2)cc1	-	-	-	-	-	0	-	-	-
COc1ccc(C(=O)Oc2cccnc2)cc1OC	0	0	0	0	8.6	0	20932	0	+
CCc1nc2sc3ccccc3c(=O)c2c(=O)n1Cc1ccco1	0	0	0	0	3.4	-	12936	0	0
Cc1ccc(CSc2nnc(-c3ccccn3)n2C)cc1	0	0	0	0	0	0	-	-	-
COc1ccc(Nc2cc(C)nc(N3CCOCC3)n2)cc1	0	0	0	0	3.6	0	8656	0	+
CC(=O)Oc1ccccc1-c1nc(C)nc(N(C)C(C)=O)n1	0	0	0	0	0	-	-	-	-
Cc1nn(-c2ccccc2)cc1/C=N/O	0	0	0	0	4.3	0	7640	-	0
CS(=O)(=O)N(CCc1ccccc1)CC(N)=O	0	0	0	0	-	0	-	-	-
CCOC(=O)c1ccc(CC(=O)c2ccc(O)cc2O)o1	-	-	-	-	-	0	-	-	-
CCC(C)Sc1nc2c(c(=O)[nH]c(=O)n2C)n1Cc1ccc(Cl)cc1 (configuration not stated)	0	0	0	0	0	-	-	-	-
COc1ccc2[nH]c(=O)c(CN(Cc3nnnn3Cc3ccccc3)CC3CCCO3)cc2c1 (configuration not stated)	0	0	0	0	-	0	-	-	-
CC(=O)Nc1ccc(S(=O)(=O)N(C2=NCC(C)S2)c2ccccc2)cc1 (configuration not stated)	0	0	0	0	19	-	0	0	0
CCOCC(=O)Nc1ccc2c(c1)OCCO2	0	0	0	0	0	0	-	-	-
SMILES	SF1 activator	M1 antagonist	M1 ag	RORA act	D1 mod	mHtt clearance	D1 PAM confirm	D1 ag no DA	Isoprot counter
CCOC(=O)C(CCSC)NC(=O)CN (configuration not stated)	0	0	0	0	4.8	-	0	0	0
COC(=O)c1ccc(CSc2ncnc3c2nnn3-c2ccc(F)cc2)o1	0	0	0	0	0	-	-	-	-
Cn1ncc2c(NCc3ccccc3)ncnc21	0	0	0	0	0	0	-	-	-
CCOc1ccc(-c2noc(CCC(N)=O)n2)cc1OCC	0	-	-	0	11	-	16532	0	+
Cc1ccc(C(=O)N2CCN(c3ccc(Cl)cc3)CC2)cc1	0	0	0	0	0	-	-	-	-
N#Cc1nc(-c2cccs2)oc1NCCc1ccccc1	0	0	0	0	11.8	-	14100	0	+
CC(=O)Nc1cc2c(cc1C(=O)c1ccccc1)OCCO2	0	0	0	0	6.3	-	8592	0	+
C=CCSc1nc2c(c(=O)[nH]c(=O)n2C)n1C(C)C	0	0	0	0	9.5	-	11684	0	+
O=c1[nH]c(C2CCCN(S(=O)(=O)c3ccccc3)C2)nc2c1nnn2Cc1ccccc1 (configuration not stated)	0	0	0	0	4.22	0	10532	-	+
c1ccc(OCCOc2ccccc2-c2nnco2)cc1	0	0	0	0	4.4	0	0	0	0
Nc1nc(C2CC2)c(Sc2sc(N)nc2C2CC2)s1	0	0	0	0	10	0	11736	0	+
CSc1ccc(-c2nc(CSCC(=O)N3CCOCC3)c(C)o2)cc1	0	0	0	0	26	0	0	0	0
CC(=O)Nc1cc(C(=O)N2CCOCC2)ccc1S(=O)(=O)c1ccc(C)cc1	0	0	0	0	5.6	0	0	0	0
c1csc(-c2nn3c(Cn4nnc5ccccc54)nnc3s2)c1	0	0	0	0	5.6	-	9180	0	0
Cc1cc2c(cc(C(=O)OCC(=O)NCc3cccs3)n2C(C)C)o1	0	0	0	57	11	?	7700	0	+
CC(C)Cn1c(SCC(=O)c2ccc(Cl)s2)nnc1-c1ccco1	0	0	0	0	0	0	-	-	-
COc1cc2c(cc1OC)CN(C(=O)COc1ccc(C)c(C)c1)CC2	0	0	0	0	13	-	21228	0	+
Cc1cc(NC(=O)COC(=O)C(Nc2ccc(C(F)(F)F)cc2Cl)C(C)C)no1 (configuration not stated)	0	0	0	0	0	-	-	-	-
N#CC1C(C#N)N2CCCN2C1c1ccc(Cl)cc1 (configuration not stated)	-	-	-	-	-	0	-	-	-
CCSc1nnc(Cc2cc(=O)[nH]c(=O)[nH]2)n1-c1cc(C)ccc1C	0	0	0	0	-	-	-	-	-
COc1ccccc1Nc1nc(C)cc(=O)[nH]1	0	0	0	0	0	0	-	-	-
CCOC(=O)Cn1ncc(-c2ccccc2)c1N	0	0	0	0	0	0	-	-	-
COc1ccc(OC)c(C2/C(=C(\O)c3ccc4c(c3)OCCO4)C(=O)C(=O)N2CCCN(C)C)c1 (configuration not stated)	0	0	0	0	0	-	-	-	-
O=C(CCSc1nnc2scc(-c3ccccc3)n12)NCc1ccc2c(c1)OCO2	0	0	0	0	7.3	0	11856	0	+
CCCN1Cc2cccc(C(=O)NCc3cccs3)c2C1=O	0	0	0	0	18.2	0	24472	0	+
CCCc1nc2c(nnn2Cc2ccccc2)c(=O)[nH]1	0	0	0	0	7.11	0	11892	0	+

High-throughput results as filed in PubChem.
